Measured values taken from ChEMBL document CHEMBL5375965, “Discovery of New Broad-Spectrum Anti-Infectives for Eukaryotic Pathogens Using Bioorganometallic Chemistry” (J Med Chem, 2023).
Calls of active or inactive are those of the source. The calls are words filed in the database; no cut-off is given here.

Assays:
Saccharomyces cerevisiae [1] = assay: Antifungal activity against Saccharomyces cerevisiae harboring heterozygous YGR115C deletion mutant assessed as sensitivity by measuring ratio of control intensity to treatment intensity by chemogenomic screening analysis relative to control; assay type: functional
Brugia pahangi [2] = assay: Antinematodal activity against Brugia pahangi infected in mongolian jirds assessed as reduction in worm fecundity at 10 mg/kg, po administered twice daily for 5 days; assay type: functional, organism-based; settings: time 5.0 day
How it was run: (§1)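 Male jirds (5–7 weeks, 50–60 g) infected ip with 200 L3. Oral dosing in 5% glucose started 5 months post-infection; vehicle received 5% glucose. Necropsy 5 days after last dose (6 animals/treated group, 9 vehicle). Worms recovered and counted. Ex vivo MF release compared by Kruskal–Wallis/Dunn. Embryograms were scored blinded by hemocytometer, ≥200 stages per female, 6–9 females/group, and analysed by two-way ANOVA/Dunnett versus vehicle.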

Brugia pahangi [3] = assay: Antinematodal activity against Brugia pahangi assessed as inhibition of worm motility at day 6 by worminator analysis; assay type: functional; settings: time 6 day
How it was run: (§2)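 Single adult female worm per well in RPMI-1640 (25 mM HEPES, 2.0 g/L NaHCO₃, 5% heat-inactivated FBS, 1X antibiotic/antimycotic), 4 replicate wells, 6 days at 37°C, 5% CO₂. Motility recorded 60 s per plate on days 0, 1, 2, 3 and 6 as pixels displaced/s. Inhibition = (1 − treated MMU/mean 1% DMSO control MMU) × 100, floored at zero. IC₅₀ from 3- and 6-point dilutions.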

Brugia pahangi [4] = assay: Antinematodal activity against Brugia pahangi infected in mongolian jirds assessed as deformed embryos with vacuolated spaces pre-infected for 5 months followed by compound addition at 10 mg/kg, po administered twice daily for 5 days; assay type: functional, organism-based; settings: time 5.0 day
How it was run: (§3)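 Male jirds (5–7 weeks, 50–60 g) infected ip with 200 L3. At 5 months, dosed orally in 5% glucose; vehicle received 5% glucose. Necropsy 5 days after last dose. Adult females fixed in 2.5% glutaraldehyde/2% paraformaldehyde in 0.1 M cacodylate, Spurr-embedded, ultrathin sections contrasted with uranyl substitute and lead citrate, imaged by TEM.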

Brugia pahangi [5] = assay: Antinematodal activity against Brugia pahangi infected in mongolian jirds assessed as reduction in number of microfilarial release at 10 mg/kg, po administered twice daily for 5 days; assay type: functional, organism-based; settings: time 5.0 day; how it was run: as §1
Saccharomyces cerevisiae [6] = assay: Antifungal activity against Saccharomyces cerevisiae harboring heterozygous RPC19 deletion mutant assessed as sensitivity by measuring ratio of control intensity to treatment intensity by chemogenomic screening analysis relative to control; assay type: functional
Trichuris muris [7] = assay: Downregulation of Hippo gene expression in Trichuris muris at 100 uM incubated for 2 to 3 hrs; assay type: functional; settings: time 2-3 hrs
How it was run: (§4)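 Adult female worms exposed in vitro to compound or 1% DMSO vehicle, then frozen at −80°C. RNA-seq reads aligned to the T. muris genome (PRJEB126, WBPS16) with STAR and counted per gene with featureCounts. Expression expressed as FPKM. Fold changes and significance relative to DMSO controls calculated with DESeq2.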

Trichuris muris [8] = assay: Antinematodal activity against Trichuris muris by worminator analysis; assay type: functional, organism-based
How it was run: as §2, with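 “Two” for “Single”, “worms” for “female worm”, “plate as pixels displaced/s” for “plate”, “6.” for “6 as pixels displaced/s.”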

Trichuris muris [9] = assay: Antinematodal activity against Trichuris muris assessed as inhibition of worm motility at day 1 by worminator analysis; assay type: functional
How it was run: as §2, with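 “Two” for “Single”, “worms” for “female worm”, “plate as pixels displaced/s” for “plate”, “6.” for “6 as pixels displaced/s.”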

Trichuris muris [10] = assay: Downregulation of mitochondrial acyl carrier reductase expression in Trichuris muris at 100 uM incubated for 2 to 3 hrs; assay type: functional; settings: time 2-3 hrs; how it was run: as §4
Brugia pahangi [11] = assay: Antinematodal activity against Brugia pahangi infected in mongolian jirds assessed as deformed embryos with punctate pre-infected for 5 months followed by compound addition at 10 mg/kg, po administered twice daily for 5 days; assay type: functional, organism-based; settings: time 5.0 day; how it was run: as §3
Saccharomyces cerevisiae [12] = assay: Antifungal activity against Saccharomyces cerevisiae harboring heterozygous PMP1 deletion mutant assessed as sensitivity by measuring ratio of control intensity to treatment intensity by chemogenomic screening analysis relative to control; assay type: functional
Brugia pahangi [13] = assay: Antinematodal activity against Brugia pahangi infected in mongolian jirds assessed as increase in number of deformed eggs at 10 mg/kg, po administered twice daily for 5 days; assay type: functional, organism-based; settings: time 5.0 day; how it was run: as §1
Trichuris muris [14] = assay: Downregulation of fatty acid synthase expression in Trichuris muris at 100 uM incubated for 2 to 3 hrs; assay type: functional; settings: time 2-3 hrs; how it was run: as §4
Trichuris muris [15] = assay: Antinematodal activity against Trichuris muris assessed as inhibition of worm motility at day 2 by worminator analysis; assay type: functional; settings: time 2 day
How it was run: as §2, with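 “Two” for “Single”, “worms” for “female worm”, “plate as pixels displaced/s” for “plate”, “6.” for “6 as pixels displaced/s.”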

Brugia pahangi [16] = assay: Antinematodal activity against Brugia pahangi infected in mongolian jirds assessed as embryos with autophagolysosomes pre-infected for 5 months followed by compound addition at 10 mg/kg, po administered twice daily for 5 days; assay type: functional, organism-based; settings: time 5.0 day; how it was run: as §3
Saccharomyces cerevisiae [17] = assay: Antifungal activity against Saccharomyces cerevisiae harboring heterozygous PMC1 deletion mutant assessed as sensitivity by measuring ratio of control intensity to treatment intensity by chemogenomic screening analysis relative to control; assay type: functional
Brugia pahangi [18] = assay: Antinematodal activity against Brugia pahangi infected in mongolian jirds assessed as embryos with mature lysosomes pre-infected for 5 months followed by compound addition at 10 mg/kg, po administered twice daily for 5 days; assay type: functional, organism-based; settings: time 5.0 day; how it was run: as §3
Brugia pahangi [19] = assay: Antinematodal activity against Brugia pahangi assessed as inhibition of worm motility at day 2 by worminator analysis; assay type: functional; settings: time 2 day; how it was run: as §2
Brugia pahangi [20] = assay: Antinematodal activity against Brugia pahangi assessed as inhibition of worm motility at day 1 by worminator analysis; assay type: functional; settings: time 1 day; how it was run: as §2
Trichuris muris [21] = assay: Downregulation of mTOR gene expression in Trichuris muris at 100 uM incubated for 2 to 3 hrs; assay type: functional; settings: time 2-3 hrs; how it was run: as §4
Saccharomyces cerevisiae [22] = assay: Antifungal activity against Saccharomyces cerevisiae harboring heterozygous RSC9 deletion mutant assessed as sensitivity by measuring ratio of control intensity to treatment intensity by chemogenomic screening analysis relative to control; assay type: functional
Brugia pahangi [23] = assay: Antinematodal activity against Brugia pahangi infected in mongolian jirds assessed as deformed embryos with globular material pre-infected for 5 months followed by compound addition at 10 mg/kg, po administered twice daily for 5 days; assay type: functional, organism-based; settings: time 5.0 day; how it was run: as §3
Brugia pahangi [24] = assay: Antinematodal activity against Brugia pahangi infected in mongolian jirds assessed as reduction in reproductive output at 10 mg/kg, po administered twice daily for 5 days; assay type: functional, organism-based; settings: time 5.0 day; how it was run: as §1
Brugia pahangi [25] = assay: Antinematodal activity against Brugia pahangi infected in mongolian jirds assessed as tissue damage in reproductive tracts pre-infected for 5 months followed by compound addition at 10 mg/kg, po administered twice daily for 5 days; assay type: functional, organism-based; settings: time 5.0 day; how it was run: as §3
Brugia pahangi [26] = assay: Antinematodal activity against Brugia pahangi infected in mongolian jirds assessed as reduction in number of eggs at 10 mg/kg, po administered twice daily for 5 days; assay type: functional, organism-based; settings: time 5.0 day; how it was run: as §1
Brugia pahangi [27] = assay: Antinematodal activity against Brugia pahangi infected in mongolian jirds assessed as reduction in worm burden at 10 mg/kg, po administered twice daily for 5 days; assay type: functional, organism-based; settings: time 5.0 day; how it was run: as §1
Trichuris muris [28] = assay: Antinematodal activity against Trichuris muris assessed as inhibition of worm motility at day 6 by worminator analysis; assay type: functional; settings: time 6 day
How it was run: as §2, with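 “Two” for “Single”, “worms” for “female worm”, “plate as pixels displaced/s” for “plate”, “6.” for “6 as pixels displaced/s.”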

Trichuris muris [29] = assay: Antinematodal activity against Trichuris muris assessed as inhibition of worm motility at day 5 by worminator analysis; assay type: functional; settings: time 5 day
Brugia pahangi [30] = assay: Antinematodal activity against Brugia pahangi assessed as inhibition of worm motility at day 3 by worminator analysis; assay type: functional; settings: time 3 day; how it was run: as §2
Trichuris muris [31] = assay: Antinematodal activity against Trichuris muris assessed as inhibition of worm motility measured immediately by worminator analysis; assay type: functional
How it was run: as §2, with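 “Two” for “Single”, “worms” for “female worm”, “plate as pixels displaced/s” for “plate”, “6.” for “6 as pixels displaced/s.”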

Brugia pahangi [32] = assay: Antinematodal activity against Brugia pahangi by worminator analysis; assay type: functional, organism-based; how it was run: as §2
Trichuris muris [33] = assay: Downregulation of acyl-CoA synthetase expression in Trichuris muris at 100 uM incubated for 2 to 3 hrs; assay type: functional; settings: time 2-3 hrs; how it was run: as §4
Trichuris muris [34] = assay: Downregulation of AMPK gene expression in Trichuris muris at 100 uM incubated for 2 to 3 hrs; assay type: functional; settings: time 2-3 hrs; how it was run: as §4
Trichuris muris [35] = assay: Downregulation of Wnt gene expression in Trichuris muris at 100 uM incubated for 2 to 3 hrs; assay type: functional; settings: time 2-3 hrs; how it was run: as §4
Brugia pahangi [36] = assay: Antinematodal activity against Brugia pahangi assessed as inhibition of worm motility measured immediately by worminator analysis; assay type: functional; how it was run: as §2
Saccharomyces cerevisiae [37] = assay: Antifungal activity against Saccharomyces cerevisiae harboring heterozygous ENP1 deletion mutant assessed as sensitivity by measuring ratio of control intensity to treatment intensity by chemogenomic screening analysis relative to control; assay type: functional
Saccharomyces cerevisiae [38] = assay: Antifungal activity against Saccharomyces cerevisiae harboring heterozygous HYP2 deletion mutant assessed as sensitivity by measuring ratio of control intensity to treatment intensity by chemogenomic screening analysis relative to control; assay type: functional
Saccharomyces cerevisiae [39] = assay: Antifungal activity against Saccharomyces cerevisiae harboring heterozygous YPR136C deletion mutant assessed as sensitivity by measuring ratio of control intensity to treatment intensity by chemogenomic screening analysis relative to control; assay type: functional
Saccharomyces cerevisiae [40] = assay: Antifungal activity against Saccharomyces cerevisiae harboring heterozygous UTP14 deletion mutant assessed as sensitivity by measuring ratio of control intensity to treatment intensity by chemogenomic screening analysis relative to control; assay type: functional
Saccharomyces cerevisiae [41] = assay: Antifungal activity against Saccharomyces cerevisiae harboring heterozygousYDL144C deletion mutant assessed as sensitivity by measuring ratio of control intensity to treatment intensity by chemogenomic screening analysis relative to control; assay type: functional
Candida albicans [42] = assay: Antifungal activity against Candida albicans CAAL28 infected in BALB/c mouse candidiasis model administered once daily for 3 days; assay type: functional, organism-based; settings: CAAL28, 72 h
Candida albicans [43] = assay: Antifungal activity against Candida albicans CAAL28 infected in BALB/c mouse candidiasis model assessed as animal survival pre-infected for 1 hr followed by compound addition at 10 mg/kg administered once daily for 3 days and measured on day 4 (reference value: 25%); assay type: functional; settings: time 4 day

## CC(C1C2CC3CC(C2)CC1C3)N(C)CC(O)(Cn1cncn1)c1ccc(F)cc1F.Cl (stereo not drawn)
Saccharomyces cerevisiae [1]
  log2(ratio): -4.65
Brugia pahangi [2]
  Activity: Active
Brugia pahangi [3]
  inhibition (INH): 100%
Brugia pahangi [4]
  Activity: Active
Brugia pahangi [5]
  Activity: Active
Saccharomyces cerevisiae [6]
  log2(ratio): -4.18
Trichuris muris [7]
  Activity: Active
Trichuris muris [8]
  IC50: 20.4 µM
Trichuris muris [9]
  inhibition (INH): 32%
Trichuris muris [10]
  Activity: Active
Brugia pahangi [11]
  Activity: Active
Saccharomyces cerevisiae [12]
  log2(ratio): -6.54
Brugia pahangi [13]
  Activity: Active
Trichuris muris [14]
  Activity: Active
Trichuris muris [15]
  inhibition (INH): 42%
Brugia pahangi [16]
  Activity: Active
Saccharomyces cerevisiae [17]
  log2(ratio): -4.67
Brugia pahangi [18]
  Activity: Active
Brugia pahangi [19]
  inhibition (INH): 100%
Brugia pahangi [20]
  inhibition (INH): 100%
Trichuris muris [21]
  Activity: Active
Saccharomyces cerevisiae [22]
  log2(ratio): -6.48
Brugia pahangi [23]
  Activity: Active
Brugia pahangi [24]
  Activity: Active
Brugia pahangi [25]
  Activity: Active
Brugia pahangi [26]
  Activity: Active
Brugia pahangi [27]
  Activity: Active
Trichuris muris [28]
  inhibition (INH): 93%
Trichuris muris [29]
  inhibition (INH): 98%
Brugia pahangi [30]
  inhibition (INH): 99%
Trichuris muris [31]
  inhibition (INH): 10%
Brugia pahangi [32]
  IC50: 2.2 µM
Trichuris muris [33]
  Activity: Active
Trichuris muris [34]
  Activity: Active
Trichuris muris [35]
  Activity: Active
Brugia pahangi [36]
  inhibition (INH): 100%

## CN(CCc1ccccc1)CC(O)(Cn1cncn1)c1ccc(F)cc1F.Cl (stereo not drawn)
Brugia pahangi [3]
  inhibition (INH): 14%
Trichuris muris [9]
  inhibition (INH): 15%
Trichuris muris [15]
  inhibition (INH): 10%
Brugia pahangi [19]
  inhibition (INH): 6%
Brugia pahangi [20]
  inhibition (INH): 19%
Saccharomyces cerevisiae [37]
  log2(ratio): -2.17
Saccharomyces cerevisiae [38]
  log2(ratio): -2.45
Trichuris muris [28]
  inhibition (INH): 0%
Trichuris muris [29]
  inhibition (INH): 1%
Saccharomyces cerevisiae [39]
  log2(ratio): -3.12
Brugia pahangi [30]
  inhibition (INH): 8%
Trichuris muris [31]
  inhibition (INH): 15%
Saccharomyces cerevisiae [40]
  log2(ratio): -5.53
Saccharomyces cerevisiae [41]
  log2(ratio): -4.93
Brugia pahangi [36]
  inhibition (INH): 32%

## OC(Cn1cncn1)(Cn1cncn1)c1ccc(F)cc1F [FLUCONAZOLE]
Brugia pahangi [3]
  inhibition (INH): 4%
Candida albicans [42]
  IC50: > 100 µM
Trichuris muris [9]
  inhibition (INH): 6%
Trichuris muris [15]
  inhibition (INH): 21%
Brugia pahangi [19]
  inhibition (INH): 7%
Brugia pahangi [20]
  inhibition (INH): 15%
Trichuris muris [28]
  inhibition (INH): 13%
Trichuris muris [29]
  inhibition (INH): 20%
Candida albicans [43]
  Activity: >50%
Brugia pahangi [30]
  inhibition (INH): 11%
Trichuris muris [31]
  inhibition (INH): 6%
Brugia pahangi [36]
  inhibition (INH): 10%
